Measured values collected from several papers.
Target: Serine/threonine-protein kinase D2 (PRKD2, Homo sapiens, UniProt Q9BZL6)
Sequence (Q9BZL6 1-878, as in one of the studies): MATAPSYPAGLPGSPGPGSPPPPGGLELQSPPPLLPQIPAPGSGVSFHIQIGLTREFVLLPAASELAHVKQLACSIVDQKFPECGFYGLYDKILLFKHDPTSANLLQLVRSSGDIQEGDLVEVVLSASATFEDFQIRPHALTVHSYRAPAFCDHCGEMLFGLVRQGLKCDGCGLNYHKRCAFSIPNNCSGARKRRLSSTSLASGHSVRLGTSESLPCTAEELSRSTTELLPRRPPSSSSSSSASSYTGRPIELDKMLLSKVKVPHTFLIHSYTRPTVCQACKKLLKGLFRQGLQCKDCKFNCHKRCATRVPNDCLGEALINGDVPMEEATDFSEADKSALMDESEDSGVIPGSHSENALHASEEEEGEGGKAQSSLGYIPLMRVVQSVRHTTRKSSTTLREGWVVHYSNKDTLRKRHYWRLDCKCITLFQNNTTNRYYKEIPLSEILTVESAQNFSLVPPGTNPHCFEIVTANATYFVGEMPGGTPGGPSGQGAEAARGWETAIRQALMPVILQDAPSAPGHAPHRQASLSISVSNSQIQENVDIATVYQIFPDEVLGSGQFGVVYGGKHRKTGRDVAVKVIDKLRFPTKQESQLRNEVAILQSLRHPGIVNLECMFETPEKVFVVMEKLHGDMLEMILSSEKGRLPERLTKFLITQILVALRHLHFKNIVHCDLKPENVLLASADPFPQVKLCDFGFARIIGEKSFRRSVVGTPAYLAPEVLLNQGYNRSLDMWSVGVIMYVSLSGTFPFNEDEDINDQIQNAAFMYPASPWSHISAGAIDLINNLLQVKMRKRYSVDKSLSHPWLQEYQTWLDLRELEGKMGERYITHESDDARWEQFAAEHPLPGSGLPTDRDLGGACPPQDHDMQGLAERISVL

| SMILES | test | conditions | endpoint | result |
| --- | --- | --- | --- | --- |
| c1ccc(CNc2nc(N3CCOc4ccccc43)nc3c2CCCC3)cc1 | target engagement in cells, inhibitor, chemoproteomics | 20 mM | inhibition | -7.2% |
| Cn1nc(C(F)(F)F)cc1-c1cnc(N2CCc3cc(S(=O)(=O)Nc4c(F)cc(Cl)cc4F)cc(N4CCCC4=O)c32)nc1 | cell-free assay, competition with immobilised ligand | 1 µM | remaining binding | 95% |
| CC(C)(C)c1nc(-c2cccc(NS(=O)(=O)c3c(F)cccc3F)c2F)c(-c2ccnc(N)n2)s1 | enzyme activity, inhibitor, radiometric | 1 µM | remaining activity | 30% |
| N#CCCc1ccc2c(c1)-c1[nH]c3ccc([N+](=O)[O-])cc3c1CC(=O)N2 | cell-free assay | 0.5 µM | remaining signal | 94.2% |
| CCCS(=O)(=O)Nc1ccc(F)c(C(=O)c2c[nH]c3ncc(-c4ccc(Cl)cc4)cc23)c1F | enzyme activity, inhibitor | 1 µM | inhibition | < 10% |
| Cn1c2c(c3ccc(Cl)c(Cl)c31)C(C#N)C(C)(C)NC2=O (stereo not shown) | thermal stability, DSF | 10 µM | ΔTm | 0.2 °C |
| Cc1cc(C)c(-n2ccn3nc(-c4cccnc4)cc23)cc1NC(=O)c1cc(C#N)cc(S(F)(F)(F)(F)F)c1 | cell-free assay, competition with immobilised ligand | 0.1 µM | remaining binding | 100% |
| Cc1cc(NC(=O)c2cccc3cc(-c4cccc5[nH]nc(N)c45)ccc23)ccc1F | enzyme activity, inhibitor | 0.1 µM | activity vs control | 91% |
| CCN(CC)c1ccc(C2=NNC(=O)CC2C)cc1[N+](=O)[O-] (stereo not shown) | enzyme activity, inhibitor | 10 µM | remaining activity | 106% |
| CCOc1cc(-c2nncn2C)ccc1Nc1ncc2cc(C)nc(NCC(C)(C)C)c2n1 | enzyme activity, inhibitor, FRET | 1 µM | inhibition | < 15% |
| CC(C)CC(=O)N1CCc2nc(-c3ccc(Br)cc3)nc(N(C)Cc3ccccc3)c2C1 | cell-free assay, competition with immobilised ligand | 0.1 µM | remaining binding | 100% |
| CC(C)(O)[C@H]1CC[C@H](Nc2ccc3ncc(-c4cccc(C(F)(F)F)c4)n3n2)CC1 | enzyme activity, inhibitor | 1 µM | remaining activity | 92% |
| Cn1cncc1C1=CN(c2ncnc3[nH]cnc23)CCS1 | enzyme activity, inhibitor, radiometric | 2 µM | inhibition | 93.1% |
| CC1(C)NC(=O)c2[nH]c3c(Cl)c(Cl)ccc3c2C1C#N (stereo not shown) | thermal stability, DSF | 10 µM | ΔTm | -0.1 °C |
| CCCOc1ccc(OC)c(F)c1C(=O)c1ccc(C(=O)N[C@@H]2CNC[C@H]2NC(=O)c2ccc3[nH]ncc3c2)cc1 | enzyme activity, inhibitor | 10 µM | remaining activity | 48% |
| Cn1c2c(c3ccc(Cl)c(Cl)c31)C(C#N)C1(CCOCC1)NC2=O (stereo not shown) | thermal stability, DSF | 10 µM | ΔTm | -0.1 °C |
| COc1cccc2c(NCc3ccccc3)nc(-n3c(N)nc4ccccc43)nc12 | target engagement in cells, inhibitor, chemoproteomics | 20 mM | inhibition | -4.3% |

| SMILES | test | conditions | endpoint | result |
| --- | --- | --- | --- | --- |
| COc1cc2ncnc(Nc3ccc(Oc4ccccc4)c(C)c3C)c2cc1OC | enzyme activity, inhibitor | 1 µM | inhibition | 2% |
| Cn1cnc(Br)c1C1=CN(c2ncnc3[nH]cnc23)CCS1 | enzyme activity, inhibitor, radiometric | 50 nM | inhibition | 19.1% |
| CCN(CC)CCNC(=O)c1c(C)[nH]c(/C=C2\C(=O)Nc3ccc(F)cc32)c1C | enzyme activity, inhibitor | 0.3 µM | inhibition | 30% |
| COc1cc2c(N3CCN(C(=O)Nc4ccc(OC(C)C)cc4)CC3)ncnc2cc1OCCCN1CCCCC1 | cell-free assay | 0.5 µM | remaining signal | 96.4% |
| Nc1cnc(N2CCc3cc(S(=O)(=O)Nc4c(F)cc(Cl)cc4F)cc(N4CCCC4=O)c32)nc1 | cell-free assay, competition with immobilised ligand | 1 µM | remaining binding | 100% |
| N#CC1c2c([nH]c3c(Cl)c(Cl)ccc23)C(=O)NC12CCCCC2 (racemic) | thermal stability, DSF | 10 µM | ΔTm | 0.1 °C |
| CNc1cccc2cc(C(=O)Nc3ccc(C(=O)O)cc3)c(=O)[nH]c12 | enzyme activity, inhibitor | 10 µM | inhibition | 2.5% |
| COc1cc(-c2cn(C3CCc4ccccc4N(CC(F)(F)F)C3=O)nn2)ccc1-n1ccc(C)n1 (stereo not shown) | cell-free assay, competition with immobilised ligand | 1 µM | remaining binding | 86% |
| Cc1cnc(NC2CCOCC2)nc1-n1cnc(C(=O)NC(CN)c2cc(F)cc(Cl)c2)c1 (stereo not shown) | enzyme activity, inhibitor, radiometric | 1 µM | remaining activity | 5% |
| CN([C@@H]1CCc2c(CC(=O)O)c3ccccc3n2C1)S(=O)(=O)c1ccc(F)cc1 | cell-free assay, competition with immobilised ligand | 1 µM | remaining binding | 100% |
| Nc1ncnc2occ(-c3ccc(NC(=O)Nc4cc(C(F)(F)F)ccc4F)cc3)c12 | cell-free assay, inhibitor | 20 µM | remaining signal | 43% |
| Cc1ccc(Nc2nccc(N(C)c3ccc4c(C)n(C)nc4c3)n2)cc1S(N)(=O)=O | enzyme activity, inhibitor | 0.3 µM | inhibition | 9% |
| O=C(Nc1cnn(-c2csc(C(=O)NC3COC3)c2)c1)Nc1ccccc1Cl | enzyme activity, inhibitor | 5 µM | remaining activity | 92.8% |
| CNC(=O)Nc1ccc2c(c1)[C@@]1(CC2)OC(=O)N(CC(=O)N(Cc2ccc(F)cc2)[C@@H](C)C(F)(F)F)C1=O | cell-free assay, competition with immobilised ligand | 1 µM | remaining binding | 100% |
| CNC(=O)c1cc(Oc2ccc(NC(=O)Nc3ccc(Cl)c(C(F)(F)F)c3)cc2)ccn1 | enzyme activity, inhibitor | 0.3 µM | inhibition | 5% |
| CC(=O)Nc1c(C(C)=O)c(=O)n(C)c2nc(-c3ccc(Cl)cc3Cl)c(-c3ccc(Cl)cc3)cc12 | cell-free assay, competition with immobilised ligand | 1 µM | remaining binding | 100% |
| Cn1c2c(Cl)c(Cl)ccc2c2cn[nH]c(=O)c21 | thermal stability, DSF | 10 µM | ΔTm | 0.1 °C |
